Legend:
Assay type in all cases: cell-based
[1] = target: T1, ATP-dependent translocase ABCB1 (Homo sapiens, UniProt P08183); assay: Reversal of P-gp-mediated multidrug resistance in human KBV cells assessed as potentiation of paclitaxel-induced cytotoxicity by measuring cell survival at 10 uM after 72 hrs by MTT assay (reference value: 104 +/- 8%)
[2] = target: T1, ATP-dependent translocase ABCB1; assay: Reversal of P-gp-mediated multidrug resistance in human KBV cells assessed as potentiation of paclitaxel-induced cytotoxicity by measuring cell survival at 5 uM after 72 hrs by MTT assay (reference value: 104 +/- 8%)
[3] = Cytotoxicity against human KBV cells assessed as cell survival at 10 uM after 72 hrs by MTT assay relative to control; conditions: read-out: Survival
Outline: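 KBV (Pgp-overexpressing MDR line) grown in DMEM/10% FCS, kept in 10 nM paclitaxel; seeded, compound (DMSO stock) added next day, 72 h; MTT 2 h, formazan in DMSO, A570 gives survival vs DMSO solvent control; n = 1-3 independent experiments, mean ± SD.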

T1 sequence (P08183 whole entry): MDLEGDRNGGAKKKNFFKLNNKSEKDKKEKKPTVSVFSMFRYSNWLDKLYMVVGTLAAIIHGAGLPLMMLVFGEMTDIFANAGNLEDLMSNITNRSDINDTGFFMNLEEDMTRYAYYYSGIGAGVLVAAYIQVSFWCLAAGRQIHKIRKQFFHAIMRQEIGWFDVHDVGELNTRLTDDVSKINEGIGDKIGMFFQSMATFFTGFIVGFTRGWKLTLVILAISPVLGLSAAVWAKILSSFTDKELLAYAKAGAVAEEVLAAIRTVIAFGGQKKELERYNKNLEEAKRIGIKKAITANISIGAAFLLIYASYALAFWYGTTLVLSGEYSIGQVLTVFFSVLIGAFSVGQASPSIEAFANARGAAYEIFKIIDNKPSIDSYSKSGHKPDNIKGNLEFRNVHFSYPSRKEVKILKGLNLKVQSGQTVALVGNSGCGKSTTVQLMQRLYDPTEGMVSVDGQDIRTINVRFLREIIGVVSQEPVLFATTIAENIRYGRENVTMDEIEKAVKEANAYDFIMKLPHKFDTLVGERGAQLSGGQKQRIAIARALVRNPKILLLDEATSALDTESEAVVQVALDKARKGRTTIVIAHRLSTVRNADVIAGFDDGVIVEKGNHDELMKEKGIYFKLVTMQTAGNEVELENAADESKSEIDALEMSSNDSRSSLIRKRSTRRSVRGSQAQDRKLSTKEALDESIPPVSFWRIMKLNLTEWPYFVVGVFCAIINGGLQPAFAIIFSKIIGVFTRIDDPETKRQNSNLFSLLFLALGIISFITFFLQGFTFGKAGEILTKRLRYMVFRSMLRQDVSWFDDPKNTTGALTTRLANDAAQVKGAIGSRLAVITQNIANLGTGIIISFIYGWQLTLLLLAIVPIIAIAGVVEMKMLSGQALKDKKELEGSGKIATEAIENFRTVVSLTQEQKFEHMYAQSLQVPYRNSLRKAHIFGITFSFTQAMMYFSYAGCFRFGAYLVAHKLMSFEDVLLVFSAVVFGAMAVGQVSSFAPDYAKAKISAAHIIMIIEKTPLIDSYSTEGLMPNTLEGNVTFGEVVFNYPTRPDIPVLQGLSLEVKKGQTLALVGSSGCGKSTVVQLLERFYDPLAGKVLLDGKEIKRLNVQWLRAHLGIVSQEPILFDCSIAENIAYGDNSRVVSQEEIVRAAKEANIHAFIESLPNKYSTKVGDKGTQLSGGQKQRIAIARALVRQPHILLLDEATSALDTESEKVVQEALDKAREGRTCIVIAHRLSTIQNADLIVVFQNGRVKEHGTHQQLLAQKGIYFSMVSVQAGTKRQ

With `CC(C)(O)[C@@H]1CC[C@@](C)([C@H]2CC[C@]3(C)[C@@H]2[C@H](O)C[C@@H]2[C@@]4(C)CC[C@H](NC(=O)CCCCCCCN)C(C)(C)[C@@H]4CC[C@]23C)O1` the Survival [1] was 76%, the Survival [2] was 118% and the viability at 72 h, 10 µM [3] was 118%.

For `CC(C)(C)OC(=O)NCC(=O)N[C@H]1CC[C@]2(C)[C@H]3C[C@@H](O)[C@@H]4[C@@H]([C@]5(C)CC[C@@H](C(C)(C)O)O5)CC[C@@]4(C)[C@]3(C)CC[C@H]2C1(C)C`, the Survival [1] was 42%, the Survival [2] was 61% and the viability at 72 h, 10 µM [3] was 96%.

For `CC(C)(C)OC(=O)NCCCCCCCC(=O)N[C@H]1CC[C@]2(C)[C@H]3C[C@@H](O)[C@@H]4[C@@H]([C@]5(C)CC[C@H](C(C)(C)O)O5)CC[C@@]4(C)[C@]3(C)CC[C@H]2C1(C)C`, the Survival [1] was 39%, the Survival [2] was 54% and the viability at 72 h, 10 µM [3] was 106%.

Work on `CC(C)(O)[C@H]1CC[C@@](C)([C@H]2CC[C@]3(C)[C@@H]2[C@H](O)C[C@@H]2[C@@]4(C)CC[C@H](NC(=O)c5ccccc5C(=O)O)C(C)(C)[C@@H]4CC[C@]23C)O1` yielded a Survival [1] of 85%, a Survival [2] of 96% and a viability at 72 h, 10 µM [3] of 105%.

With `CC(C)(O)[C@H]1CC[C@@](C)([C@H]2CC[C@]3(C)[C@@H]2[C@H](O)C[C@@H]2[C@@]4(C)CC[C@H](NC(=O)c5ccccc5)C(C)(C)[C@@H]4CC[C@]23C)O1` the Survival [1] was 39%, the Survival [2] was 59% and the viability at 72 h, 10 µM [3] was 101%.

For `CC(C)(O)[C@H]1CC[C@@](C)([C@H]2CC[C@]3(C)[C@@H]2[C@H](O)C[C@@H]2[C@@]4(C)CC[C@H](NC(=O)CCCN)C(C)(C)[C@@H]4CC[C@]23C)O1`, the Survival [1] was 85%, the Survival [2] was 100% and the viability at 72 h, 10 µM [3] was 77%.

For `CCCC(=O)N[C@H]1CC[C@]2(C)[C@H]3C[C@@H](O)[C@@H]4[C@@H]([C@]5(C)CC[C@H](C(C)(C)O)O5)CC[C@@]4(C)[C@]3(C)CC[C@H]2C1(C)C`, the Survival [1] was 55%, the Survival [2] was 89% and the viability at 72 h, 10 µM [3] was 103%.

In the case of `CCCCCCCC(=O)N[C@H]1CC[C@]2(C)[C@H]3C[C@@H](O)[C@@H]4[C@@H]([C@]5(C)CC[C@H](C(C)(C)O)O5)CC[C@@]4(C)[C@]3(C)CC[C@H]2C1(C)C`, the Survival [1] is reported as 39%, the Survival [2] is reported as 56% and the viability at 72 h, 10 µM [3] is reported as 70%.

Molecule `CC(C)(O)[C@H]1CC[C@@](C)([C@H]2CC[C@]3(C)[C@@H]2[C@H](O)C[C@@H]2[C@@]4(C)CC[C@H](NC(=O)CCCCCCCN)C(C)(C)[C@@H]4CC[C@]23C)O1` has a Survival [1] of 38%, a Survival [2] of 84% and a viability at 72 h, 10 µM [3] of 80%.

`CCCCCC(=O)N[C@H]1CC[C@]2(C)[C@H]3C[C@@H](O)[C@@H]4[C@@H]([C@]5(C)CC[C@@H](C(C)(C)O)O5)CC[C@@]4(C)[C@]3(C)CC[C@H]2C1(C)C` gave a Survival [1] of 44%, a Survival [2] of 78% and a viability at 72 h, 10 µM [3] of 98%.

With `CC(C)(O)[C@@H]1CC[C@@](C)([C@H]2CC[C@]3(C)[C@@H]2[C@H](O)C[C@@H]2[C@@]4(C)CC[C@H](NC(=O)CCCCCN)C(C)(C)[C@@H]4CC[C@]23C)O1` the Survival [1] was 101%, the Survival [2] was 105% and the viability at 72 h, 10 µM [3] was 79%.

`CC(C)(O)[C@H]1CC[C@@](C)([C@H]2CC[C@]3(C)[C@@H]2[C@H](O)C[C@@H]2[C@@]4(C)CC[C@H](NC(=O)c5ccc(N)cc5)C(C)(C)[C@@H]4CC[C@]23C)O1` showed a Survival [1] of 47%, a Survival [2] of 77% and a viability at 72 h, 10 µM [3] of 75%.

`CC(C)(O)[C@H]1CC[C@@](C)([C@H]2CC[C@]3(C)[C@@H]2[C@H](O)C[C@@H]2[C@@]4(C)CC[C@H](O)C(C)(C)[C@@H]4CC[C@]23C)O1` showed a Survival [1] of 95% and a viability at 72 h, 10 µM [3] of 94%.

With `CC(C)(O)[C@@H]1CC[C@@](C)([C@H]2CC[C@]3(C)[C@@H]2[C@H](O)C[C@@H]2[C@@]4(C)CC[C@H](O)C(C)(C)[C@@H]4CC[C@]23C)O1` the Survival [1] was 104% and the viability at 72 h, 10 µM [3] was 111%.

From ChEMBL document CHEMBL4325852, “Design, synthesis, and discovery of ocotillol-type amide derivatives as orally available modulators of P-glycoprotein-mediated multidrug resistance” (Eur J Med Chem, 2019)
